For orientation: IC50 means the concentration that inhibits the measured activity by half.

Among the data in ChEMBL document CHEMBL1148731, “An integrated computational approach to the phenomenon of potent and selective inhibition of aurora kinases B and C by a series of 7-substituted indirubins” (J Med Chem, 2007) are IC50 values, retold here.

Some results are limits rather than exact numbers.

The target of one test is T1, Aurora kinase A (Homo sapiens, UniProt O14965).
T1 sequence (O14965 whole entry): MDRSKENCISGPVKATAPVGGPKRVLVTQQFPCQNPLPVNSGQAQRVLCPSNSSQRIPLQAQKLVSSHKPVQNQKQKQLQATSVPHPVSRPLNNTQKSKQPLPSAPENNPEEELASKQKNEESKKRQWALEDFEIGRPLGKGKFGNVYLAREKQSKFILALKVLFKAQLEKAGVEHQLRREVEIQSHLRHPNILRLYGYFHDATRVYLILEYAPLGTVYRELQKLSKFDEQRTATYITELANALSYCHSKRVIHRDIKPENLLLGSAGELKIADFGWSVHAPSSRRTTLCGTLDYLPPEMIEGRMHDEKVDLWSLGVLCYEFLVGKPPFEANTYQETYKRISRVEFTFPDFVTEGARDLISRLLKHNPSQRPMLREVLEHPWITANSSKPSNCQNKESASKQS
Briefly: Inhibition of human recombinant aurora A kinase.

The next test addresses Aurora kinase B (Homo sapiens, UniProt Q96GD4). Briefly: Inhibition of human recombinant aurora B kinase. The procedure, abridged: (§1)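 Recombinant human Aurora kinase (A, B or C); myelin basic protein substrate (1 mg/mL) with 15 µM [γ-33P]ATP in buffer C (25 mM Mops pH 7.2, 60 mM β-glycerophosphate, 15 mM p-nitrophenylphosphate, 5 mM EGTA, 15 mM MgCl2, 1 mM DTT, 1 mM vanadate, 1 mM phenylphosphate), 30 min at 30 °C. Stopped by spotting on P81 paper, washed in 1% phosphoric acid, scintillation counted. IC50 from dose-response curves over various concentrations.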

The next test deals with T2, Aurora kinase C (Homo sapiens, UniProt Q9UQB9).
T2 sequence (Q9UQB9 whole entry): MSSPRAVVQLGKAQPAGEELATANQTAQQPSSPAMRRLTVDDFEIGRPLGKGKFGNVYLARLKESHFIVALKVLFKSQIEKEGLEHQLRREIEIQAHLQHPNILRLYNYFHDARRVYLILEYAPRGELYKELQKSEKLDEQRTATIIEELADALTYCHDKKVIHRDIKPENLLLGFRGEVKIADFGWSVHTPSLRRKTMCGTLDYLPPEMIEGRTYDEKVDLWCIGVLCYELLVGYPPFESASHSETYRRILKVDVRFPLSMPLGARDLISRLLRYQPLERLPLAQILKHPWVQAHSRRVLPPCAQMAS
Description: Inhibition of human recombinant aurora C kinase. The method, boiled down:
as §1

Aurora kinase B, sequence (Q96GD4 whole entry): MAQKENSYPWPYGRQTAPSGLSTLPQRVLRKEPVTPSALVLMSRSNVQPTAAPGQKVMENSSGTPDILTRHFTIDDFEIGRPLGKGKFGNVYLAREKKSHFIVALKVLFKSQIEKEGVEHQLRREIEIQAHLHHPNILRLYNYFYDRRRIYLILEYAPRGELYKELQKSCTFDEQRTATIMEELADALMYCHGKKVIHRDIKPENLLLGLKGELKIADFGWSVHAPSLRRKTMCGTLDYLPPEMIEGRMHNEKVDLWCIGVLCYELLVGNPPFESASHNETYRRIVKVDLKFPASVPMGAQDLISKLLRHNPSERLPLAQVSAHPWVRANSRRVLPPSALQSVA

For `O=C1C(c2c(O)[nH]c3c(I)cccc23)=Nc2ccccc21`, the IC50 on Aurora kinase A, at Aurora kinase B and on Aurora kinase C was more than 100 µM each time.
Take `CC(=O)O/N=C1\C(=C2\C(=O)Nc3c(Br)cccc32)Nc2ccccc21`: the IC50 is more than 100 µM at Aurora kinase A, 20 µM on Aurora kinase B and 4.5 µM on Aurora kinase C.
Take `CC(=O)O/N=C1\C(c2c(O)[nH]c3ccccc23)=Nc2ccccc21`: the half-inhibitory concentration (IC50) on Aurora kinase A turned out to be 2.3 µM; on Aurora kinase B, 2.1 µM; on Aurora kinase C, 0.7 µM.
Taken in the same sequence, the figures for `CO/N=C1\C(c2c(O)[nH]c3ccccc23)=Nc2ccccc21` were 4.3 µM, 3 µM and 0.4 µM.
Consider `CO/N=C1\C(=C2\C(=O)Nc3c(Br)cccc32)Nc2ccccc21`, for which the IC50 at Aurora kinase A, at Aurora kinase B and on Aurora kinase C was more than 100 µM each time.
As to `CC(=O)O/N=C1\C(=C2\C(=O)Nc3c(Cl)cccc32)Nc2ccccc21`, the IC50 at Aurora kinase A, at Aurora kinase B and at Aurora kinase C was more than 100 µM throughout.
In the case of `CO/N=C1\C(=C2\C(=O)Nc3c(Cl)cccc32)Nc2ccccc21`, the half-inhibitory concentration (IC50) on Aurora kinase A, at Aurora kinase B and on Aurora kinase C was more than 100 µM each time.
With `O=C1C(c2c(O)[nH]c3c(Cl)cccc23)=Nc2ccccc21`, the 50% inhibitory concentration (IC50) on Aurora kinase A, at Aurora kinase B and at Aurora kinase C was more than 100 µM throughout.
For `O=Nc1c(-c2c(O)[nH]c3c(Br)cccc23)[nH]c2ccccc12`, the half-inhibitory concentration (IC50) turned out to be 4.6 µM at Aurora kinase B and 0.7 µM on Aurora kinase C.
On to `CO/N=C1\C(=C2\C(=O)Nc3c(F)cccc32)Nc2ccccc21`, for which the IC50 at Aurora kinase A, on Aurora kinase B and on Aurora kinase C was more than 100 µM each time.
Regarding `CC(=O)O/N=C1\C(=C2\C(=O)Nc3c(F)cccc32)Nc2ccccc21`, the IC50 turned out to be 20 µM on Aurora kinase A, 8 µM on Aurora kinase B and 1 µM at Aurora kinase C.
For `O=C1C(c2c(O)[nH]c3c(Br)cccc23)=Nc2ccccc21`, the IC50 at Aurora kinase A, on Aurora kinase B and on Aurora kinase C was more than 100 µM throughout.
Regarding `O=C1Nc2cc(Br)ccc2/C1=C1/Nc2ccccc2/C1=N\O` [6BIO], the IC50 at Aurora kinase B stood at 0.9 µM; at Aurora kinase C, 0.2 µM.
For the compound `O=Nc1c(-c2c(O)[nH]c3c(F)cccc23)[nH]c2ccccc12`, the IC50 on Aurora kinase A came out at 2 µM; at Aurora kinase B, 7 µM; at Aurora kinase C, 1 µM.
As to `O=Nc1c(-c2c(O)[nH]c3c(Cl)cccc23)[nH]c2ccccc12`, the IC50 at Aurora kinase A is more than 100 µM; at Aurora kinase B, 8 µM; on Aurora kinase C it was 0.9 µM.
For the compound `CC(=O)O/N=C1\C(=C2\C(=O)Nc3c(I)cccc32)Nc2ccccc21`, the IC50 at Aurora kinase A was more than 100 µM; at Aurora kinase B, more than 100 µM; on Aurora kinase C, 28 µM.
For the compound `O=Nc1c(-c2c(O)[nH]c3ccccc23)[nH]c2ccccc12` [INDIRUBIN-3-MONOXIME], the IC50 at Aurora kinase A turned out to be 4 µM; on Aurora kinase B it was 2.3 µM; at Aurora kinase C, 0.3 µM.
As for `O=Nc1c(-c2c(O)[nH]c3c(I)cccc23)[nH]c2ccccc12`, the IC50 on Aurora kinase A was more than 100 µM; on Aurora kinase B, 10 µM; on Aurora kinase C, 0.6 µM.
For the compound `O=C1C(c2c(O)[nH]c3c(F)cccc23)=Nc2ccccc21`, the IC50 at Aurora kinase A, on Aurora kinase B and at Aurora kinase C was more than 100 µM throughout.
With `CO/N=C1\C(=C2\C(=O)Nc3c(I)cccc32)Nc2ccccc21`, the half-inhibitory concentration (IC50) at Aurora kinase A, on Aurora kinase B and at Aurora kinase C was more than 100 µM throughout.
